The list is not random: actives were taken first. Their share in the collection is about 1.4%.
HTR5A inv ag: counter-screen for OPRM1-OPRD1 inverse agonists: human HTR5A inverse agonism. P47898. HTR5A cell line, luminescence. inhibition, % at 9.3 µM. 0.083% of 340,000 active. AID 504634; in the data active means inhibition mostly above about 23%, no sharp cut-off; inactive means mostly below about 18%
Target sequence (P47898 whole entry, looked up): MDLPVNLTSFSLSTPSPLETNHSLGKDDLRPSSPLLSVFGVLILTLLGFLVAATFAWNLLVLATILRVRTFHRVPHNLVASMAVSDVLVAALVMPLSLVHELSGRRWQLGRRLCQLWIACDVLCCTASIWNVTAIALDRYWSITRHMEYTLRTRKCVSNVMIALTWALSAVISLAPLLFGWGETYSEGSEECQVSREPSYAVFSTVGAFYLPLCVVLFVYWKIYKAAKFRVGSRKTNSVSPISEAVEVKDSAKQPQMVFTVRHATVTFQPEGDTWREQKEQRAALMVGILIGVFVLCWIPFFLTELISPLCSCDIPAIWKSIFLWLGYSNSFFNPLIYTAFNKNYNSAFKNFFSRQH
Lipid droplet: hepatic lipid droplet formation modulation. AML12 mouse hepatocytes, oleate lipid droplets, BODIPY imaging. inhibition, % at 6.5 µM. 0.4% of 240,000 active. AID 1656;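 active means lipid droplet intensity inhibited by at least 50%, with more than 500 cells counted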
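Assay system: AML12 mouse liver cells | Compound dosing: One dose, 6.5 µM compound | Read-out basis: Droplet intensity reduction, % inhibition | Measured by: Fluorescence imaging, 20x objective, two fields per well | Schedule: Overnight treatment with compound plus oleate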
MOR-DOR ag: OPRM1-OPRD1 heterodimerization agonism; cells, luminescence; activation, % at 9.3 µM; 0.3% of 340,000 active; AID 504326
OPRM1-OPRD1 inv: mu-delta opioid heterodimer inverse agonism; P35372+P41143; cell-based MOR-DOR heterodimer luminescence; inhibition, % at 9.3 µM; 0.21% of 340,000 active; AID 504357; in the data active means inhibition above about 22%, passing the limit was not always enough
HTR5A ag ctr: activates human HTR5A in OPRM1-OPRD1 agonist counter-screen | activation, % at 9.3 µM | HTR5A agonist assay, luminescence, cell-based | AID 504692 | 0.61% of 340,000 active; in the data active means activation mostly above about 9.5%, no sharp cut-off; inactive means mostly below about 7.6%
OPRM1-D1 ag cf: OPRM1-OPRD1 heterodimer agonism, confirmation; shares compounds with MOR-DOR ag; cells, MOR-DOR heterodimerization, luminescence complementation; activation, % at 9.3 µM; 45% of 830 active
HTR5A ag counter: HTR5A agonism, opioid heterodimer counter-screen; shares compounds with MOR-DOR ag; HTR5A agonist counterscreen, cell luminescence; activation, % at 9.3 µM; 8% of 830 active; AID 504905; in the data active means activation above about 17%
Hits are given with their value; 0 = inactive; - = no result given. Unless noted, no stated cut-off is given here; in the data, active means activation above about 18%; inactive means the rest.

SMILES	HTR5A inv ag	Lipid droplet	MOR-DOR ag	OPRM1-OPRD1 inv	HTR5A ag ctr	OPRM1-D1 ag cf	HTR5A ag counter
COC(=O)c1ccccc1NC(=O)COC(=O)/C=C/c1ccco1	0	0	21	0	0	0	0
CCc1ccc(OCc2n[nH]c(=S)n2C(C)CCCC(C)C)cc1 (stereo not given)	0	0	20	0	0	0	18
Oc1ccccc1CNc1ccc(Br)cn1	0	-	71	0	32	60	27
CC(=O)Nc1cccc(NC(=O)CCN2C(=O)c3ccccc3S2(=O)=O)c1	0	-	0	0	0	-	-
CC1=C/C(=N\OS(=O)(=O)c2ccccc2)C(C)=CC1=O	0	0	77.6	0	11.0	47.2	0
Cc1ccc(C)c(N2CCN(S(=O)(=O)c3ccc(-c4ccc(=O)[nH]n4)o3)CC2)c1	0	0	20.1	0	0	0	0
COc1ccccc1OCC(=O)Nc1cc2c(cc1C(=O)O)OCCCO2	0	0	0	0	0	-	-
Cc1c(Cl)cccc1NC(=S)NN	0	-	0	0	0	-	-
COc1ccc2[nH]c3c(=O)n(/N=C/[C@H]4C(C)C=C(C)CC4C)c(=O)[nH]c3c2c1 (stereo not given in full)	0	0	53.8	0	0	38.9	0
CCn1c(/C=C/c2c(C)[nH]c3ccccc23)nc2ccccc2c1=O	0	0	27	0	0	0	0
CC[C@@H](C)[C@H](CNC)NC[C@@H](Cc1cccc2ccccc12)NCCc1cccc(C(F)(F)F)c1	0	0	24	0	0	0	0
COC1=CC(=O)c2c(ccc3ncnc(N)c23)C1=O	0	-	41	0	0	0	0
Cc1cc2oc(C(=O)N(Cc3ccccc3)C3CCS(=O)(=O)C3)c(C)c2cc1C (stereo not given)	0	0	39.9	0	0	21.3	0
CCOC(=O)C1=C(c2ccccc2)NC(=O)NC1c1ccc(O)c(Cl)c1 (stereo not given)	0	0	103	0	31	82	28
Oc1cccc(C(=S)N2CCN(Cc3ccccc3)CC2)c1	0	0	32	0	0	0	0
Cc1ccc(S(=O)(=O)N2[C@@H](c3ccc(C(C)(C)C)cc3)C(C(=O)O)=CC[C@H]2c2cccs2)cc1	0	-	26	0	0	24	0
NC(N)=N/N=C/c1ccc(OCc2ccccc2Cl)cc1	0	-	22	0	0	0	0
COc1ccccc1NS(=O)(=O)c1cccc(C(=O)NC2CCN(Cc3ccccc3)CC2)c1	0	-	20	0	0	0	0
O=C(COc1cccc(F)c1)NNC(=O)Cc1ccc(Br)cc1	0	-	0	0	0	-	-
COc1ccc(CN(C)C(=O)c2cccc(S(=O)(=O)N3CCCc4ccccc43)c2)c(OC)c1OC	0	-	0	0	0	-	-
Cc1cccc(C)c1OCC(=O)NC1CC1	0	0	0	0	0	-	-
O=C1CN(C(=O)c2ccc(Cl)c(S(=O)(=O)N3CCc4ccccc43)c2)c2ccccc2N1	0	0	0	0	0	-	-
CCOC(=O)c1c(NC(=O)CN2CCN(S(=O)(=O)c3cc(Cl)ccc3Cl)CC2)sc(C(=O)N(C)C)c1C	0	-	18	0	0	0	0
Oc1c(C(c2cccs2)N2CCOCC2)sc2ncnn12 (stereo not given)	0	-	0	0	0	-	-
COc1ccc(C(=O)Nc2nnc(Cc3ccccc3)s2)c(OC)c1	0	-	0	0	0	-	-
SMILES	HTR5A inv ag	Lipid droplet	MOR-DOR ag	OPRM1-OPRD1 inv	HTR5A ag ctr	OPRM1-D1 ag cf	HTR5A ag counter
O=C(NCC(c1ccc(F)cc1)N1CCOCC1)c1ccc(-c2ccccc2)cc1 (stereo not given)	0	-	20.9	0	0	0	0
Cc1cc(C)cc(NS(=O)(=O)CCCS(=O)(=O)Nc2cc(C)cc(C)c2)c1	0	-	29.9	0	0	0	0
Cc1ccccc1NP1(=O)OCCCN1Cc1ccccc1Cl (stereo not given)	0	-	30	0	0	0	0
Nc1c(NCCN2CCCCC2)c2ccccc2oc1=O	0	0	53	0	0	0	0
COc1cccc(CC2(CO)CCCN(Cc3ccccc3-c3ccco3)C2)c1 (stereo not given)	0	0	97.4	0	0	128.3	0
COc1ccc(NC(=O)COc2ccccc2C(=O)NCC(c2ccccc2)N(C)C)cc1Cl (stereo not given)	0	0	64	0	0	62	0
CN(C)C1(CNC(=O)CC(NC(=O)c2ccccc2Cl)c2ccccc2)CCCCC1 (stereo not given)	0	0	22	0	0	0	0
COc1ccc(CCC(=O)NC(C)c2ccccc2)cc1OC (stereo not given)	0	0	0	0	0	-	-
COc1ccc(C(=O)NC2CCCCCC2)cc1S(=O)(=O)N1CCCC1	0	0	0	0	0	-	-
COc1ccc(NC2=CC(=O)CC(c3ccccc3)C2)cc1 (stereo not given)	0	0	0	0	0	-	-
CC(C)c1ccc(NC(=O)C2C3C=CC4(O3)C2C(=O)N(CCCN2CCCCC2)C4C(=O)NC2CCCCC2)cc1 (stereo not given)	0	0	26	0	0	0	0
CCN(CC)CCN1C(=O)C2C(C(=O)Nc3ccc(C(C)C)cc3)C3C=CC2(O3)C1C(=O)NC1CCCCC1 (stereo not given)	0	0	37	0	0	0	0
Cc1ccc2c(C)c(C(=O)N(Cc3ccccc3)C3CCS(=O)(=O)C3)oc2c1 (stereo not given)	0	0	35.0	0	0	0	0
CCOC(=O)C1(CCOc2ccccc2)CCN(Cc2cnc(C)s2)CC1	0	0	72	0	0	80	0
CCCCCCCCCCOC(=O)Cn1c(COc2ccccc2C)[n+](C)c2ccccc21	0	0	28	0	13	35	0
O=C(COc1ccccc1)N1CCN(C(=O)c2ccccc2F)CC1	0	-	0	0	0	-	-
O=C(O)CCC(=O)Nc1ccc2c(c1)Cc1cc(NC(=O)CCC(=O)O)ccc1-2	0	0	0	0	0	-	-
COc1ccccc1N1CCN(C(c2cccs2)C(C)NC(=O)c2ccco2)CC1 (stereo not given)	0	0	91	0	0	119	0
CCOc1ccc(NC(=O)c2c(NC(=O)CNCCN3CCOCC3)sc3c2CCC3)cc1	0	0	0	0	0	-	-
CCN1C(=S)N[C@@H](CCc2ccccc2)C(C(=O)OC)=C1C	0	-	0	0	0	-	-
CC(CCc1ccccc1)NC(=O)c1ccc(NC(=O)c2ccccc2)cc1 (stereo not given)	0	0	26	0	0	0	0
